“Also recorded” adds a separate entry of the source. Read-outs that look alike come from different tables or passages of the source.
Columns and labels:
TrxR [1] = settings: 50 μM 4-HNE for 6 hr, HeLa cells; cited from earlier work
NF-κB [2] = settings: cited from earlier work
[3] = cited from earlier work
GSH [4] = settings: human endothelial cells, pretreatment; cited from earlier work
[5] = test system: human endothelial HMEC-1 cells; settings: 12.5 μM acrolein; cited from earlier work
Trx1 = settings: cited from earlier work
Trx2 = settings: cited from earlier work
[6] = test system: human endothelial HMEC-1 cells; experiment: Protection of human endothelial cells from acrolein toxicity / cell death; assay type: cell-based
TrxR [7] = experiment: TrxR specific activity in normal human bronchial epithelial cells; assay type: cell-based; settings: BEAS-2B cells, 2.5 μM acrolein, 30 min
Procedure, shortened: (§1)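 BEAS-2B normal human bronchial epithelial cells exposed to acrolein for 30 min, with vehicle-alone cultures as controls. Specific activity of TrxR, glutathione reductase (GSSG-R) and GAPDH determined by enzymatic assay. Significance (P < 0.01) judged against vehicle-treated cells.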

[8] = target: glutathione reductase (GSSG-R) (Homo sapiens, UniProt P00390); experiment: Glutathione reductase specific activity in BEAS-2B cells; assay type: cell-based; settings: bronchial cells (BEAS-2B), 30 min
Sequence of glutathione reductase (GSSG-R) (P00390 44-522): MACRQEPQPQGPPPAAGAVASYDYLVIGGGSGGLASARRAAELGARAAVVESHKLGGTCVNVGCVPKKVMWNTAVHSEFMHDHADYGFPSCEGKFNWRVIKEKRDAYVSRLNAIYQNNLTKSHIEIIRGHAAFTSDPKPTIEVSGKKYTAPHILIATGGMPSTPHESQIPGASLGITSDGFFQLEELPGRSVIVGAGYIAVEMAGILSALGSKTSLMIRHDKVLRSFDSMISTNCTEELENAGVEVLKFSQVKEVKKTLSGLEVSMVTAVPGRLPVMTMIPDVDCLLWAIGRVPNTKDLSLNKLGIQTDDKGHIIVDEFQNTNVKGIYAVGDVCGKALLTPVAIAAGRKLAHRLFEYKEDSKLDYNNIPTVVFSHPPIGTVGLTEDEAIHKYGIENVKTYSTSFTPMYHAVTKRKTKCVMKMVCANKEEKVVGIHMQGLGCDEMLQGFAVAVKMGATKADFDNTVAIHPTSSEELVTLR
Procedure, shortened: as §1

[9] = target: glyceraldehyde-3-phosphate dehydrogenase (GAPDH) (Homo sapiens, UniProt P04406); experiment: GAPDH specific activity in BEAS-2B cells; assay type: cell-based; settings: 30 min acrolein
Sequence of glyceraldehyde-3-phosphate dehydrogenase (GAPDH) (P04406 whole entry): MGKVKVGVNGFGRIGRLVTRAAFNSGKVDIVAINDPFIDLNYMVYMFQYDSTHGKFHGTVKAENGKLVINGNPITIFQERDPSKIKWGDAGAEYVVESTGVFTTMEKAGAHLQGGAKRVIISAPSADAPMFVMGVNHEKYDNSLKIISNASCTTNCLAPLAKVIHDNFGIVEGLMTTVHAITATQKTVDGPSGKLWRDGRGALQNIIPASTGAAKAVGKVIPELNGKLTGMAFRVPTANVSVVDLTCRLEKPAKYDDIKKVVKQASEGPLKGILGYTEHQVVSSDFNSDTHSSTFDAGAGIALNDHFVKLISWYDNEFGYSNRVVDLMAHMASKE
Procedure, shortened: as §1

GSH [10] = experiment: GSH levels in human endothelial cells; assay type: cell-based; settings: HMEC-1 cells, acrolein 30 min, recovery 1 or 2 h
ASK1 bound to Trx1 = ASK1 bound to Trx1 (Homo sapiens, UniProt P10599); experiment: Immunoprecipitation of ASK1 bound to Trx1 in HMEC-1 cells; assay type: cell-based; settings: acrolein 30 min
Sequence of ASK1 bound to Trx1 (P10599 2-105 limits assumed): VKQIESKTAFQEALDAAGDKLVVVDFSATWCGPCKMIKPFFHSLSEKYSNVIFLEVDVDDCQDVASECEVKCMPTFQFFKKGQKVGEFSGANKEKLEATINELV

p38 = p38 phosphorylation western blot in HMEC-1 cells; assay type: cell-based, human
Procedure, shortened: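 HMEC-1 cells treated with acrolein, with anisomycin (200 ng/ml) as a known activator and untreated cells as controls. Western blots probed with anti-phospho-p38 (Thr180/Tyr182) and anti-p38α for total p38α. 3–5 independent treatments per condition, compared against untreated control.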

JNK = JNK phosphorylation western blot in HMEC-1 cells; assay type: cell-based, human
Procedure, shortened: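 HMEC-1 endothelial cells given acrolein; anisomycin at 200 ng/ml served as positive activator, and untreated cells as reference. Immunoblots probed for phospho-JNK (Thr183/Tyr185) and with anti-pan-JNK for total JNK. n = 3–5 independent treatments for each condition.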

TrxR [11] = settings: A549 cells, cited from earlier work
TrxR [12] = settings: 25 μM acrolein for 30 min, human umbilical vein endothelial cells; cited from earlier work
TrxR [13] = settings: BEAS-2B cells, cited from earlier work
Purified TrxR = settings: 1 μM acrolein; cited from earlier work
glutathione reductase = settings: 25 μM acrolein, 30 min, human umbilical vein endothelial cells; cited from earlier work
glutathione peroxidase = settings: 25 μM acrolein, 30 min, human umbilical vein endothelial cells; cited from earlier work
superoxide dismutase = settings: 25 μM acrolein, 30 min, human umbilical vein endothelial cells; cited from earlier work
catalase = settings: 25 μM acrolein, 30 min, human umbilical vein endothelial cells; cited from earlier work
Human endothelial cells = settings: 30 min; cited from earlier work
[14] = depending on the cell type; cited from earlier work
Trx = settings: cited from earlier work
Prx1 = settings: acrolein-treated human bronchial cells; cited from earlier work
Prx3 = settings: acrolein-treated human bronchial cells; cited from earlier work
AP-1 = settings: A549 cells, reporter construct; cited from earlier work
NF-κB [15] = settings: A549 cells; cited from earlier work
NF-κB [16] = settings: bovine endothelial cells; cited from earlier work
[17] = human endothelial cells, limited experiments
[18] = 5 μM acrolein, human endothelial and bronchial epithelial cells

## CCCCCC(O)/C=C/C=O (stereo not drawn) [4-HNE, 4-hydroxynonenal]
TrxR [1]
  inhibition of TrxR activity: ca. 60%

## O=C/C=C/c1ccccc1 [Cinnamaldehyde]
NF-κB [2]
  effect on NF-κB activity: blocks NF-κB activity

## N[C@@H](CCC(=O)N[C@@H](CS)C(=O)NCC(=O)O)C(=O)O [GSH, reduced glutathione]
[3]
  pKa of thiol: 8.8

## CCOC(=O)CNC(=O)[C@H](CS)NC(=O)CC[C@H](N)C(=O)O [GSH-monoethyl ester]
GSH [4]
  increase in GSH levels: 64%
[5]
  protection of cells from acrolein: only a minor protection

## CC(=O)N[C@@H](CS)C(=O)O [NAC, N-acetylcysteine, reference compound]
Trx1; human endothelial cells, 2 hr pretreatment
  protection of Trx1 redox state from acrolein: partially protects
Trx2; [17]
  protection of Trx2 from acrolein: did not protect
GSH [4]
  increase in GSH levels: 31%

## C[S+]([O-])c1ccc(-c2nc(-c3ccncc3)c(-c3ccc(F)cc3)[nH]2)cc1 (stereo not drawn) [SB203580]
[6]; HMEC-1 cells, SB203580 10 μM 2 hr pretreatment, 5 and 12.5 μM acrolein 30 min, 14 hr in fresh medium
  protection from acrolein toxicity (Fig. 7): decreases acrolein toxicity; also recorded: protects

## Oc1c2ccccc2c2c3c(cccc13)N=N2 [SP600125]
[6]; human endothelial HMEC-1 cells, inhibitor alone
  effect on cell death by itself: increases cell death

## C=CC=O [acrolein, Prop-2-enal]
TrxR [7]
  effect on TrxR activity (Fig. 2): markedly inhibits
[8]; 12.5 μM acrolein
  inhibition of glutathione reductase activity (Fig. 2): ca. 40%
[8]; 2.5 or 5 μM acrolein
  effect on glutathione reductase activity (Fig. 2): not inhibited
[9]
  effect on cellular activity of glyceraldehyde phosphate dehydrogenase (Fig. 2): not significantly affected
GSH [10]
  recovery of GSH levels once acrolein is removed (Fig. 3): recover quickly
ASK1 bound to Trx1
  ASK1 bound to Trx1 (IP, Fig. 4): causes dissociation of ASK1 from Trx1
p38
  phosphorylation of p38 (Fig. 5): causes phosphorylation of p38
JNK
  phosphorylation of JNK (Fig. 6): causes phosphorylation of JNK
TrxR [11]; 50-75 μM acrolein for 30 min
  inhibition of TrxR activity: ca. 65%
TrxR [11]; 2-4 hr after acrolein removal
  TrxR activity recovered after acrolein removal: 70-100%
TrxR [12]
  inhibition of TrxR activity: 88%
TrxR [13]; 1 μM acrolein
  effect on TrxR activity at 1 μM: significant inhibition
TrxR [13]; 4 hr after acrolein removal
  recovery of TrxR activity after acrolein removal: does not recover
TrxR [13]
  acrolein concentration that strongly inhibits TrxR activity: ≥ 2.5 µM
Purified TrxR
  irreversible inhibition of purified TrxR: 80%
Glutathione reductase
  effect on glutathione reductase: not inhibited; also recorded: unaffected
Glutathione peroxidase
  effect on glutathione peroxidase: not inhibited; also recorded: unaffected
Superoxide dismutase
  effect on superoxide dismutase: not inhibited; also recorded: unaffected
catalase
  effect on catalase: not inhibited
Human endothelial cells
  cytotoxic concentration: ≥ 5 µM
[14]
  toxicity relative to formaldehyde: 10-200 times
Trx; A549 cancer cells
  concentration for maximal inhibition of Trx activity: ≥ 15 µM
Trx; A549 cells, 4 hr after acrolein removed
  recovery of Trx activity after acrolein removal: partial recovery
Trx1; [18]
  effect on reduced form of Trx1 (redox blot): eliminate the reduced forms
Trx1; human endothelial cells, 4-hr acrolein-free period
  recovery of Trx1 redox state after acrolein removal: modest recovery
Trx2; [18]
  effect on reduced form of Trx2 (redox blot): eliminate the reduced forms
Trx2; [17]
  redox recovery of Trx2 after acrolein removal: not observed
Prx1
  oxidation of Prx1 to dimers: near complete oxidation
Prx3
  oxidation of Prx3 to dimers: near complete oxidation
AP-1
  effect on AP-1 DNA binding and activity: decreases AP-1 binding to DNA and AP-1 activity
NF-κB [15]
  effect on NF-κB binding and activity: blocks both the binding and activity of NF-κB
NF-κB [16]
  effect on NF-κB DNA binding: blocks NF-κB DNA binding

Source: paper PMC3517082 (Molecular nutrition & food research, 2011)
